Laboratory results taken from ChEMBL document CHEMBL4038268, “Methylpyrrole inhibitors of BET bromodomains” (Bioorg Med Chem Lett, 2017).

Columns and labels:
[1] = Oral bioavailability in mouse at 10 mg/kg; assay type: ADME, organism-based; details: in vivo
MX1 = assay: Antiproliferative activity against human MX1 cells incubated over 72 hrs by Cell Titre Glo luminescence assay; assay type: functional, cell-based; details: MX1, 72 h
Method in brief: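 Triple-negative breast cancer line MX-1 grown 3 days with compound. Proliferation read with the CellTiter-Glo kit. EC50 is the mean of two measurements.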

Mus musculus = assay: Unbound AUC in mouse at 10 mg/kg, po; assay type: ADME, organism-based; details: in vivo
[2] = Half life in mouse at 3 mg/kg, iv; assay type: ADME, organism-based; details: in vivo
[3] = target: T1, Transcription intermediary factor 1-alpha (Homo sapiens, UniProt O15164); assay: Inhibition of human TRIM24-phd-bromo (P790 to P977 residues) expressed in bacterial expression system by BROMOscan assay
T1 sequence (O15164 whole entry): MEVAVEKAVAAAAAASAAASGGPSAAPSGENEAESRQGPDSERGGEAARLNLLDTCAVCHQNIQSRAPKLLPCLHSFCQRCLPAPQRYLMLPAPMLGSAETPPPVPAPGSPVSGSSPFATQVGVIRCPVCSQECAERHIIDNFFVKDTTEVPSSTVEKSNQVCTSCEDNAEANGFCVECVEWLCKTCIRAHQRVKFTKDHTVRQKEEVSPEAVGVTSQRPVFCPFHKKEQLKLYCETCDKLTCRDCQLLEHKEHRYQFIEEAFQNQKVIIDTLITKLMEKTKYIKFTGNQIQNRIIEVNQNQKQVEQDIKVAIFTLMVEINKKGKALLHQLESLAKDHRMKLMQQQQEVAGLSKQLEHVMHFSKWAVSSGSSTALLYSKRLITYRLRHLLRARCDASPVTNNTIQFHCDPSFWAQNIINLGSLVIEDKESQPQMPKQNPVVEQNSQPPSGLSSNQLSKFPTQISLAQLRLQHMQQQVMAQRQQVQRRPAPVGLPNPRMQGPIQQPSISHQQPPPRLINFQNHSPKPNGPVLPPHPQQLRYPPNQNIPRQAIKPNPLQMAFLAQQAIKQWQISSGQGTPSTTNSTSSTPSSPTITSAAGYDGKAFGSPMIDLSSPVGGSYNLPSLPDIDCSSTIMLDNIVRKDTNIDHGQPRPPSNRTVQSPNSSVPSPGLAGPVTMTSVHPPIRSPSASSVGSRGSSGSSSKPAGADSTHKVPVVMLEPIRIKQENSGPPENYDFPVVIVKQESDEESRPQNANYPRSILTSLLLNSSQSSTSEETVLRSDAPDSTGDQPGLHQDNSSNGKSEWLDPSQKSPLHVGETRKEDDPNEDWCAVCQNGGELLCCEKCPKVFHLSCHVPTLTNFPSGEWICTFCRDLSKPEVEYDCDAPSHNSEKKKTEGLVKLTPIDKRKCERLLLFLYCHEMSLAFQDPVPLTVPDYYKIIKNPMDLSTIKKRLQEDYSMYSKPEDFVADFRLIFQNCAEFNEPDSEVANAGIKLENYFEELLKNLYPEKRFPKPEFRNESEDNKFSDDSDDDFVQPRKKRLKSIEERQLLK

Peregrin (Homo sapiens) = target: T2, Peregrin (Homo sapiens) (UniProt P55201); assay: Inhibition of human BRPF1 (E627 to G740 residues) expressed in bacterial expression system at 1 uM by BROMOscan assay
T2 sequence (whole entry): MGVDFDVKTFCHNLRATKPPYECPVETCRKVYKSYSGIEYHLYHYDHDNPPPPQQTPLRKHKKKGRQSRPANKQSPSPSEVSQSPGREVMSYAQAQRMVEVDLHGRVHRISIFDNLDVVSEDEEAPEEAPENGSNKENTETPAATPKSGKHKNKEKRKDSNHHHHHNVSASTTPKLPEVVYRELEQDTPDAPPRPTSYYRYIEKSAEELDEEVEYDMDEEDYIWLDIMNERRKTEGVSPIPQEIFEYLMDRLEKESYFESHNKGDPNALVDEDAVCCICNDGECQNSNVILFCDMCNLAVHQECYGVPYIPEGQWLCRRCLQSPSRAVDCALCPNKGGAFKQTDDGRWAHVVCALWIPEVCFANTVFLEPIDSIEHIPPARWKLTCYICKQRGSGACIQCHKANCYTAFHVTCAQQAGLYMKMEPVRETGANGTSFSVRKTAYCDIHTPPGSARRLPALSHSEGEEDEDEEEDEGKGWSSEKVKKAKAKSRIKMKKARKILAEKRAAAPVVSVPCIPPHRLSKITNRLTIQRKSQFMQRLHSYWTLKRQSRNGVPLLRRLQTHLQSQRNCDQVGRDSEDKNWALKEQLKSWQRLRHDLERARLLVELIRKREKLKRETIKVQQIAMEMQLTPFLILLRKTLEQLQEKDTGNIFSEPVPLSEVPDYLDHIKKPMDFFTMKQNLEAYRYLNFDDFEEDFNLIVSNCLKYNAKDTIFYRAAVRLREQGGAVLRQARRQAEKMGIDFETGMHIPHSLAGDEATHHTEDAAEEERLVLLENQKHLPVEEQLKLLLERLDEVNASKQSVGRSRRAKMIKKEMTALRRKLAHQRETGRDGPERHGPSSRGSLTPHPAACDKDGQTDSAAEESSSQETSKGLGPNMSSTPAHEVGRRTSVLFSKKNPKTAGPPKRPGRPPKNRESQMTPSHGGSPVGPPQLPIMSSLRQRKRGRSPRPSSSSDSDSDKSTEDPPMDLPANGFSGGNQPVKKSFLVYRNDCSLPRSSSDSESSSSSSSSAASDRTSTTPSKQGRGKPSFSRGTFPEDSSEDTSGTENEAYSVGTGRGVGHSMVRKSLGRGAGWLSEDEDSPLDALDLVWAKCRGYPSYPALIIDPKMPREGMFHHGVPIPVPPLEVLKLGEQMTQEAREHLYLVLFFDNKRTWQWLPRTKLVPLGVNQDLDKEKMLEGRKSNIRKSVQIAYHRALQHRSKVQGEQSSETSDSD

Protein polybromo-1 = Protein polybromo-1 (Homo sapiens, UniProt Q86U86); assay: Inhibition of human PBRM1 bromodomain 2 (S178 to E291 residues) expressed in bacterial expression system by BROMOscan assay
Protein polybromo-1, sequence (Q86U86 whole entry, the tested form may be a part): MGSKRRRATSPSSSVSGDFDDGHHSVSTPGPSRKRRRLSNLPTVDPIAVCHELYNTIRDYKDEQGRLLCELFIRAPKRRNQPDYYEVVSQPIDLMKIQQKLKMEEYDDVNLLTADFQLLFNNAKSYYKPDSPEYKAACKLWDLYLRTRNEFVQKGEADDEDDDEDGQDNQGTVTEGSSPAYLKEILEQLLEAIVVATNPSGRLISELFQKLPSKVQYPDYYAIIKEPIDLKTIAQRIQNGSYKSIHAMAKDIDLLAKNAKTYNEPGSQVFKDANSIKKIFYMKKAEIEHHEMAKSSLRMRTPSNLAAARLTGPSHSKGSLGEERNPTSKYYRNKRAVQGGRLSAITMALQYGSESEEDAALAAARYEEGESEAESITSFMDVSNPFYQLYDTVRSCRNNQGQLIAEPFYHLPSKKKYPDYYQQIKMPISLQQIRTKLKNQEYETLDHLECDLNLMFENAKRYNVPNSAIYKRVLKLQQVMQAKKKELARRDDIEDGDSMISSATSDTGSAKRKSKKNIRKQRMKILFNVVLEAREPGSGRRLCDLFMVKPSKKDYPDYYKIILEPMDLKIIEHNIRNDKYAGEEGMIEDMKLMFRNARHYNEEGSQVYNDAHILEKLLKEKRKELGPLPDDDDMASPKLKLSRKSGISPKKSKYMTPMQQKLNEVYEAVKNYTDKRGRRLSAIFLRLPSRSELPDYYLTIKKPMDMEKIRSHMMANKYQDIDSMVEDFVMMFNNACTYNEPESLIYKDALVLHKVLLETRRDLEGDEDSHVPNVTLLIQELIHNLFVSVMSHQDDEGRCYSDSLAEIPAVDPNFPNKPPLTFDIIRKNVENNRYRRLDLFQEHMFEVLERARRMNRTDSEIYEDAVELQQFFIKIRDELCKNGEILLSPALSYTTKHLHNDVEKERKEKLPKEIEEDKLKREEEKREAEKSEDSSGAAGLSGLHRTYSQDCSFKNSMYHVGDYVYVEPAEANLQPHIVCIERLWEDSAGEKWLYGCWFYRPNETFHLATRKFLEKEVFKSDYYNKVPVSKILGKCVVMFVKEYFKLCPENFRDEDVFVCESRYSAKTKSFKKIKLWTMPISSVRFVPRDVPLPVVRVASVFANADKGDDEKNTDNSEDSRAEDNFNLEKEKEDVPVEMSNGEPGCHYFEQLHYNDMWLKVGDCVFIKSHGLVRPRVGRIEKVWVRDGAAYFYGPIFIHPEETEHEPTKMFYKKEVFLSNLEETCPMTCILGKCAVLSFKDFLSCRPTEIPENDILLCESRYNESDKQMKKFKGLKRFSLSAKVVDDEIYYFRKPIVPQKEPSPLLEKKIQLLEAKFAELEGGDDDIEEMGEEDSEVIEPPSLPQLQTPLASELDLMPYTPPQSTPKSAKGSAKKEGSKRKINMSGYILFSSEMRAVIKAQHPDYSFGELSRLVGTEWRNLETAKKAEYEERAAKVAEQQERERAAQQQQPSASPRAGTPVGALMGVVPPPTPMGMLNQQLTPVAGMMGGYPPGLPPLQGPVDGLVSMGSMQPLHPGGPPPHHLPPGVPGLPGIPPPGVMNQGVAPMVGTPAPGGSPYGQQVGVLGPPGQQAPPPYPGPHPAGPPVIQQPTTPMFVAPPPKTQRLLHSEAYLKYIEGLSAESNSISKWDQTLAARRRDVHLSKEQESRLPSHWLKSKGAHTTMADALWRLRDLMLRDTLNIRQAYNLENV

[4] = target: Bromodomain-containing protein 3 (Homo sapiens, UniProt Q15059); assay: Binding affinity to BRD3 BD1-BD2 (P24 to P416 residues) (unknown origin) after 1 hr by Alexa-647-conjugated probe based TR-FRET assay
Bromodomain-containing protein 3, sequence (Q15059 whole entry, the tested form may be a part): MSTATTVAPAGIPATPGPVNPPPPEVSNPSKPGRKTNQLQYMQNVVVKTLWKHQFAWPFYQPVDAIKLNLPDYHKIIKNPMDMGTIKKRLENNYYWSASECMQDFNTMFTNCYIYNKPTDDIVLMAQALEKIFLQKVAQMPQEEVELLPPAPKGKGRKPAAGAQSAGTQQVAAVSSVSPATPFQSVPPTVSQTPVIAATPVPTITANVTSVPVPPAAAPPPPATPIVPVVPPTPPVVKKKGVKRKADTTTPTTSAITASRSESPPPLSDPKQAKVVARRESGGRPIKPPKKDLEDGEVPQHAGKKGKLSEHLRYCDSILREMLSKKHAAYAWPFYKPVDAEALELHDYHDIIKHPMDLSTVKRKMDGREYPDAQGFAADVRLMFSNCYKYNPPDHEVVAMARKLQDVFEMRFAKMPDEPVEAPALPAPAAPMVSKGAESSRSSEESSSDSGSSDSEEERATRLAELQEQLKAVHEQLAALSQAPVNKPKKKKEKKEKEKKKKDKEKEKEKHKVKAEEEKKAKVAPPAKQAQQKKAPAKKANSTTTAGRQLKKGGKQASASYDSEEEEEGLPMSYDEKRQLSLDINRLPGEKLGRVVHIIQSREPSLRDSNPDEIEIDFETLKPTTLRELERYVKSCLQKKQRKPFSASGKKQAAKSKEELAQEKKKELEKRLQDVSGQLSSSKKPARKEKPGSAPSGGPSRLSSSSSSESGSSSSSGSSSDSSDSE

[5] = target: T3, Bromodomain-containing protein 4 (Homo sapiens, UniProt O60885); assay: Binding affinity to BRD4 BD1 (K57 to E168 residues) (unknown origin) after 1 hr by Alexa-647-conjugated probe based TR-FRET assay
[6] = target: T3, Bromodomain-containing protein 4; assay: Binding affinity to BRD4 BD2 (E352 to M457 residues) (unknown origin) expressed in Escherichia coli BL21 (DE3) after 1 hr by Alexa-647-conjugated probe based TR-FRET assay
[7] = target: Bromodomain testis-specific protein (Homo sapiens, UniProt Q58F21); assay: Binding affinity to BRDT BD1-BD2 (N21 to P380 residues) (unknown origin) after 1 hr by Alexa-647-conjugated probe based TR-FRET assay

| Compound | bioavailability [1] | EC50 (MX1) | fAUC (Mus musculus) | half-life [2] | IC50 [3] | inhibition (Peregrin (Homo sapiens)) | IC50 (Protein polybromo-1) | Ki [4] | Ki [5] | Ki [6] | Ki [7] |
| --- | --- | --- | --- | --- | --- | --- | --- | --- | --- | --- | --- |
| Cn1cc(-c2cc(S(C)(=O)=O)ccc2Oc2ccc(F)cc2F)c2cc[nH]c(=O)c21 | 57% | 110 nM | 0.86 µM·h | 2.5 h | 10000 nM | 83% | > 10000 nM | 290 nM | 77 nM | 280 nM | 490 nM |
| Cc1[nH]c(-c2cc(NS(C)(=O)=O)ccc2Oc2ccccc2)c2c1C(=O)CCC2 | 30% | 160 nM | 0.09 µM·h | 0.6 h | > 10000 nM | 100% | > 10000 nM | 35 nM | 18 nM | 38 nM | 110 nM |
| Cc1[nH]c(-c2cc(S(C)(=O)=O)ccc2Oc2ccc(F)cc2F)c2c1C(=O)NCC2 | 32% | 900 nM | 0.53 µM·h | 1.3 h | > 10000 nM | 98.6% | > 10000 nM | 110 nM | 34 nM | 38 nM | 140 nM |
